Test results taken from ChEMBL document CHEMBL1949496, “Synthesis of [¹⁸F]-labeled (2-(2-fluoroethoxy)ethyl)triphenylphosphonium cation as a potential agent for myocardial imaging using positron emission tomography” (Bioorg Med Chem Lett, 2012).

Assays:
Nucleic Acid [1] = assay: Ratio of drug level in BALB/c mouse heart to lung at 7.4 MBq, iv after 60 mins by gamma counter; format: ADME, organism-based; details: in vivo, 1 h
Method in brief: (§1)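 Normal BALB/c mice were given the 18F tracer by i.v. injection. Tissues were sampled at 10, 30, 60 and 120 min. Activity is expressed as % injected dose per gram of tissue (n = 12), and organ ratios were taken from these values.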

Blood [2] = assay: Biodistribution in BALB/c mouse blood at 7.4 MBq, iv after 120 mins by gamma counting; format: ADME, organism-based; details: in vivo, 2 h
Method in brief: (§2)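 Tracer given intravenously to BALB/c mice; animals sampled at 10, 30, 60 and 120 min after injection. Organ radioactivity expressed as percentage of injected dose per gram of tissue (% ID/g), n = 12.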

Kidney [3] = assay: Biodistribution in BALB/c mouse kidney at 7.4 MBq, iv after 30 mins by gamma counting; format: ADME, organism-based; details: in vivo, 0.5 h; method in brief: as §2
Lung [4] = assay: Biodistribution in BALB/c mouse lung at 7.4 MBq, iv after 120 mins by gamma counting; format: ADME, organism-based; details: in vivo, 2 h; method in brief: as §2
Lung [5] = assay: Biodistribution in BALB/c mouse lung at 7.4 MBq, iv after 60 mins by gamma counting; format: ADME, organism-based; details: in vivo, 1 h; method in brief: as §2
Intestine [6] = assay: Biodistribution in BALB/c mouse intestine at 7.4 MBq, iv after 10 mins by gamma counting; format: ADME, organism-based; details: in vivo; method in brief: as §2
Bone [7] = assay: Biodistribution in BALB/c mouse bone at 7.4 MBq, iv after 10 mins by gamma counting; format: ADME, organism-based, Bone element; details: in vivo; method in brief: as §2
Blood [8] = assay: Biodistribution in BALB/c mouse blood at 7.4 MBq, iv after 30 mins by gamma counting; format: ADME, organism-based; details: in vivo, 0.5 h; method in brief: as §2
[9] = Metabolic stability in human serum assessed as compound remaining at 0.37 MBq after 4 hrs by TLC analysis; format: ADME, cell-free; details: read-out: Stability
Method in brief: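 Analysed on ITLC-sg strips developed in methylene chloride:methanol (9:2 v/v), and the strips were scanned on an automatic TLC scanner.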

Stomach [10] = assay: Biodistribution in BALB/c mouse stomach at 7.4 MBq, iv after 60 mins by gamma counting; format: ADME, organism-based; details: in vivo, 1 h; method in brief: as §2
Blood [11] = assay: Biodistribution in BALB/c mouse blood at 7.4 MBq, iv after 60 mins by gamma counting; format: ADME, organism-based; details: in vivo, 1 h; method in brief: as §2
Nucleic Acid [12] = assay: Ratio of drug level in BALB/c mouse heart to blood at 7.4 MBq, iv after 120 mins by gamma counter; format: ADME, organism-based; details: other tissue, 2 h; method in brief: as §1
Nucleic Acid [13] = assay: Ratio of drug level in BALB/c mouse heart to liver at 7.4 MBq, iv after 10 mins by gamma counter; format: ADME, organism-based; details: in vivo; method in brief: as §1
Pancreas = assay: Biodistribution in BALB/c mouse pancreas at 7.4 MBq, iv after 120 mins by gamma counting; format: ADME, organism-based; details: in vivo, 2 h; method in brief: as §2
Intestine [14] = assay: Biodistribution in BALB/c mouse intestine at 7.4 MBq, iv after 30 mins by gamma counting; format: ADME, organism-based; details: in vivo, 0.5 h; method in brief: as §2
Kidney [15] = assay: Biodistribution in BALB/c mouse kidney at 7.4 MBq, iv after 60 mins by gamma counting; format: ADME, organism-based; details: in vivo, 1 h; method in brief: as §2
H9c2 = assay: Cellular uptake in rat H9c2 cells after 0.5 hrs by gamma counting; format: ADME, cell-based; details: h9c2, 0.5 h
Method in brief: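 Radiotracer incubated with H9c2 cells at 37 °C for 0.5, 1 or 2 h. Uptake expressed as percentage of applied radioactivity; means ± SD of three measurements.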

Liver [16] = assay: Biodistribution in BALB/c mouse liver at 7.4 MBq, iv after 30 mins by gamma counting; format: ADME, organism-based; details: in vivo, 0.5 h; method in brief: as §2
Kidney [17] = assay: Biodistribution in BALB/c mouse kidney at 7.4 MBq, iv after 10 mins by gamma counting; format: ADME, organism-based; details: in vivo; method in brief: as §2
Nucleic Acid [18] = assay: Ratio of drug level in BALB/c mouse heart to liver at 7.4 MBq, iv after 30 mins by gamma counter; format: ADME, organism-based; details: in vivo, 0.5 h; method in brief: as §1
Heart = assay: Drug uptake in Sprague-Dawley rat heart at 37 MBq, iv after 0.5 hrs by micro PET analysis; format: ADME, organism-based; details: in vivo
Method in brief: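 Rats received the tracer intravenously and were imaged by micro-PET in coronal view at 0.5 h and 1.0 h after injection.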

Bone [19] = assay: Biodistribution in BALB/c mouse bone at 7.4 MBq, iv after 60 mins by gamma counting; format: ADME, organism-based, Bone element; details: in vivo, 1 h; method in brief: as §2
Muscle tissue = assay: Biodistribution in BALB/c mouse normal muscle at 7.4 MBq, iv after 60 mins by gamma counting; format: ADME, organism-based; details: in vivo, 1 h; method in brief: as §2
Liver [20] = assay: Biodistribution in BALB/c mouse liver at 7.4 MBq, iv after 120 mins by gamma counting; format: ADME, organism-based; details: in vivo, 2 h; method in brief: as §2
Bone [21] = assay: Biodistribution in BALB/c mouse bone at 7.4 MBq, iv after 120 mins by gamma counting; format: ADME, organism-based, Bone element; details: in vivo, 2 h; method in brief: as §2
[22] = Octanol-NaCl aqueous solution partition coefficient, log P of the compound after 20 mins by gamma counting; format: physicochemical
Nucleic Acid [23] = assay: Ratio of drug level in BALB/c mouse heart to liver at 7.4 MBq, iv after 120 mins by gamma counter; format: ADME, organism-based; details: in vivo, 2 h; method in brief: as §1
Lung [24] = assay: Biodistribution in BALB/c mouse lung at 7.4 MBq, iv after 30 mins by gamma counting; format: ADME, organism-based; details: in vivo, 0.5 h; method in brief: as §2
Kidney [25] = assay: Biodistribution in BALB/c mouse kidney at 7.4 MBq, iv after 120 mins by gamma counting; format: ADME, organism-based; details: in vivo, 2 h; method in brief: as §2
Lung [26] = assay: Biodistribution in BALB/c mouse lung at 7.4 MBq, iv after 10 mins by gamma counting; format: ADME, organism-based; details: in vivo; method in brief: as §2
Stomach [27] = assay: Biodistribution in BALB/c mouse stomach at 7.4 MBq, iv after 30 mins by gamma counting; format: ADME, organism-based; details: in vivo, 0.5 h; method in brief: as §2

[18F]CCOCC[P+](c1ccccc1)(c1ccccc1)c1ccccc1
Ratio (Nucleic Acid [1]): 5.05 | Drug uptake (Blood [2]): 0.24 % ID/g | Drug uptake (Kidney [3]): 23.67 % ID/g | Drug uptake (Lung [4]): 5.55 % ID/g | Drug uptake (Lung [5]): 4.01 % ID/g | Drug uptake (Intestine [6]): 9.14 % ID/g | Drug uptake (Bone [7]): 3.37 % ID/g | Drug uptake (Blood [8]): 0.22 % ID/g | remaining at 4 h, 0.37 MBq [9]: > 95% | Drug uptake (Stomach [10]): 4.72 % ID/g | Drug uptake (Blood [11]): 0.23 % ID/g | Ratio (Nucleic Acid [12]): > 102 | Ratio (Nucleic Acid [13]): 11.08 | Drug uptake (Pancreas): 5.44 % ID/g | Drug uptake (Intestine [14]): 8.52 % ID/g | Drug uptake (Kidney [15]): 16.86 % ID/g | Drug uptake (H9c2): 0.47% | Drug uptake (Liver [16]): 2.42 % ID/g | Drug uptake (Kidney [17]): 36.05 % ID/g | Ratio (Nucleic Acid [18]): 8.05 | Drug uptake (Heart): Active | Drug uptake (Bone [19]): 2.44 % ID/g | Drug uptake (Muscle tissue): 4.42 % ID/g | Drug uptake (Liver [20]): 1.33 % ID/g | Drug uptake (Bone [21]): 2.28 % ID/g | logP at 20 min [22]: 0.89 | Ratio (Nucleic Acid [23]): 19.16 | Drug uptake (Lung [24]): 5.18 % ID/g | Drug uptake (Kidney [25]): 9.28 % ID/g | Drug uptake (Lung [26]): 7.69 % ID/g | Drug uptake (Stomach [27]): 3.98 % ID/g
